We go through 3 compounds from ChEMBL document CHEMBL3112476, “Inhibition of IκB kinase-β and IκB kinase-α by heterocyclic adamantyl arotinoids” (Bioorg Med Chem, 2014).

Assay [1] deals with T1, Inhibitor of nuclear factor kappa-B kinase subunit beta (Homo sapiens) (UniProt O14920).
T1 sequence (whole entry): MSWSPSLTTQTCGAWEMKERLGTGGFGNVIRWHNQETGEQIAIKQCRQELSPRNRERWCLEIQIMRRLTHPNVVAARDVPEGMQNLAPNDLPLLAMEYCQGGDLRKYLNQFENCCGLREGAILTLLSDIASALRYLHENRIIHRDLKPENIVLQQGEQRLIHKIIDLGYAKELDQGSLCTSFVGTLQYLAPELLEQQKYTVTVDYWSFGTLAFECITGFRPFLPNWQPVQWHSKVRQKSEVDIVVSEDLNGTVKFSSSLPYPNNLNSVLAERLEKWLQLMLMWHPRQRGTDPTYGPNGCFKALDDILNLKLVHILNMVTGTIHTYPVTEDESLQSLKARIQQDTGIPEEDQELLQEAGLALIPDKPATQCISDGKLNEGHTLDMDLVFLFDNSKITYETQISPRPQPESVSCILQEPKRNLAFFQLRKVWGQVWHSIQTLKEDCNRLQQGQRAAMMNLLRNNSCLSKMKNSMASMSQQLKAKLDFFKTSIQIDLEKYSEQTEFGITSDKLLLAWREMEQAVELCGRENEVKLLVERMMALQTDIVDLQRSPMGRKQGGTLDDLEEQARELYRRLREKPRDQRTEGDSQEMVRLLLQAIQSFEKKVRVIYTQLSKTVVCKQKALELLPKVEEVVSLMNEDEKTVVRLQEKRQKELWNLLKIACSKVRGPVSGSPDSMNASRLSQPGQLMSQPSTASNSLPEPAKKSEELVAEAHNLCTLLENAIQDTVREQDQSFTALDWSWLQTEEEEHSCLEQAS
The assay can be described thus: Inhibition of recombinant IKKbeta (unknown origin) using ulight-IkappaomegaBalpha as substrate at 20 uM after 1 hr by LANCE ultra TR-FRET assay relative to control.

Assay [2] concerns the target T2, Retinoic acid receptor alpha (Homo sapiens) (UniProt P10276).
T2 sequence (whole entry): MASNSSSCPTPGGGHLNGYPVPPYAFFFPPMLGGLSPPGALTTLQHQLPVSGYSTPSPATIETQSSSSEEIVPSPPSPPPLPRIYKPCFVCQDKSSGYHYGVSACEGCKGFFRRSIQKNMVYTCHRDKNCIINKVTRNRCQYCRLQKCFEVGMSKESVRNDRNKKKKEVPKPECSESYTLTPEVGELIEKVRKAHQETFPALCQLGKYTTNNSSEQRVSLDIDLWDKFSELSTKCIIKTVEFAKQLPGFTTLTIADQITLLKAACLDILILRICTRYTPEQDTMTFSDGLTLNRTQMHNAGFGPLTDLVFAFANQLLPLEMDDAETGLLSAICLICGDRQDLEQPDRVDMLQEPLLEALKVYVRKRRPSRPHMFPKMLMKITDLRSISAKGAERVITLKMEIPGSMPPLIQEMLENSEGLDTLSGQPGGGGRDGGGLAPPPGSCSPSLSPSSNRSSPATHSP
The assay can be described thus: Antagonist activity at Gal4-fused RARalpha (unknown origin) transfected in HEK293 cells assessed as ATRA-induced transcriptional activity at 4 uM by luciferase/beta-galactosidase reporter gene assay relative to ATRA-treated control. The format is cell-based. On the set-up: scale not given: the % may be the effect or the level left. In short, it runs like this: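 Same Gal4-RARα HEK-293 UAS-luciferase system, stimulated with 0.1 µM atRA alone or with 4 µM compound (40-fold molar excess); 1 µM UVI2024 served as control antagonist. Background-subtracted luciferase was normalized to β-galactosidase and given as percent of atRA-stimulated cells. Data: 2–3 experiments, triplicate.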
(In general: In a reporter assay the amount or activity of a reporter protein is the signal.)

Assay [3] concerns the target T3, Inhibitor of nuclear factor kappa-B kinase subunit alpha (Homo sapiens) (UniProt O15111).
T3 sequence (whole entry): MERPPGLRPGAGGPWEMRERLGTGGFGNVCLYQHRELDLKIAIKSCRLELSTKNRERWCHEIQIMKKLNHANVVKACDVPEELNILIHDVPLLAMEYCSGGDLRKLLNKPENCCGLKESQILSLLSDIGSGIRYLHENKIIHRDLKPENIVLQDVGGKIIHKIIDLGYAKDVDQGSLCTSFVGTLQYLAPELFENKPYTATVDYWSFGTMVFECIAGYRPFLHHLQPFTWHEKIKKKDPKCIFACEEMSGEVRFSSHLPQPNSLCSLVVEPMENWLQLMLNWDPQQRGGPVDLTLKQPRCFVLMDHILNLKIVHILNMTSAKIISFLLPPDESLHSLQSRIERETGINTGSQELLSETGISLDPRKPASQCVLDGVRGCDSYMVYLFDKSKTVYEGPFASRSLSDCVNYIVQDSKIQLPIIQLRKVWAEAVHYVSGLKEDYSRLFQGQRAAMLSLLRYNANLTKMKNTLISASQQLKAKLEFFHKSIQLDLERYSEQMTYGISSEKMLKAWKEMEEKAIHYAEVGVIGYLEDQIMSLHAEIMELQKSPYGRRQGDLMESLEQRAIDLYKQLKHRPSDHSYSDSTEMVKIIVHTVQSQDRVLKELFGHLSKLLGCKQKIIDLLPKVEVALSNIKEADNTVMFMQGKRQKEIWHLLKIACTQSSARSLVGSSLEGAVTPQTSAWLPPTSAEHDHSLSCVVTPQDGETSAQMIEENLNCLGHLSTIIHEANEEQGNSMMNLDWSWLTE
Kind of assay: Inhibition of recombinant IKKalpha (unknown origin) using ulight-IkappaomegaBalpha as substrate at 20 uM after 2 hrs by LANCE ultra TR-FRET assay relative to control. Summed up:
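Recombinant IKKα (4 nM), IKKβ (1 nM) or IKKε (2 nM) in 50 mM Hepes pH 7.4, 10 mM MgCl2, 1 mM EGTA, 2 mM DTT, 0.01% Tween-20. Substrate was 50 nM ULight-IκBα (IKKα/β) or ULight-rpS6 (IKKε); ATP was 1.25 µM (α/β) or 5 µM (ε). Compound was tested at 20 µM. Incubation was 1 h (IKKβ) or 2 h (IKKα/ε) at room temperature, stopped with 20 mM EDTA plus 2 nM Eu-anti-phospho antibody, then TR-FRET 665/615 nm. Results are percent inhibition versus solvent; 3–4 experiments, triplicate.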
(In general: TR-FRET usually uses a lanthanide donor and a delayed reading to cut background.)

The test system of another assay is Jurkat. The assay can be described thus: Induction of apoptosis in human Jurkat cells assessed as activation of DEVDase at 5 uM after 4 hrs by fluorometric assay relative to control. Type of assay: functional. Summed up: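 Jurkat cells (20,000/well, 0.5% FBS RPMI) were treated 4 h with 5 µM compound and lysed 15 min in PIPES pH 7 buffer with NP-40, cytochalasin B and protease inhibitors. An equal volume of 2× caspase buffer containing 100 µM Ac-DEVD-AFC was added. AFC fluorescence (ex 390/em 510 nm) was read every 2 min for 1 h at 37 °C; the linear slope was taken as activity, expressed as fold over DMSO control. Data: 2 experiments, triplicate.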

The nature of assay [4]: Cytotoxicity against human Jurkat T cells assessed as cell viability at 4 uM after 24 hrs by CellTiter-Glo assay relative to control. Type of assay: functional. To be noted: read-out: Activity. In short, it runs like this: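 Jurkat cells in 0.5% FBS RPMI were exposed to 4 µM compound or 0.1% DMSO for 24 h. Viability was read as ATP by CellTiter-Glo luminescence and expressed as percent of solvent control; below 60% counted as cell killing. Data: three experiments, triplicate.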
Background: ATP-based viability assays read luminescence as a measure of living cells.

Molecules are shown by their SMILES.

Turning to `Cc1cc(O)c(C23CC4CC(CC(C4)C2)C3)cc1-c1ncc(-c2ccc(C(=O)O)cc2)s1`, the results for the inhibition in assay [1] and in assay [3] were 95% and 87.9%, respectively. For the same compound, the Activity in assay [2] stood at 33.2%. In the assay with Jurkat, the “fold change (FC)” value amounted to 12.1. Moreover, the viability at 4 µM in assay [4] came out at 39%.

As for `COCCOCOc1ccc(-c2ncc(-c3ccc(C(=O)O)cc3)nc2OC)cc1C12CC3CC(CC(C3)C1)C2`, the inhibition (commonly the percentage by which the read-out fell short of the control) came to 25.4% in assay [1] and 23.8% in assay [3]. The Activity in assay [2] came out at 109%. Besides, in the assay on Jurkat, the “fold change (FC)” value amounted to 2.5. For the same compound, in assay [4], the viability at 4 µM turned out to be 91.4%.

Consider `COCCOCOc1ccc(-c2ncc(/C=C/C(=O)O)s2)cc1C12CC3CC(CC(C3)C1)C2`, for which the figures for the inhibition in assay [1] and in assay [3] were 1.9% and 4.5%, respectively. Besides, in assay [2], the Activity was determined as 94.2%. In addition, the “fold change (FC)” value with Jurkat was 0.6. Moreover, the viability at 4 µM in assay [4] came to 103%.
